According to paper PMC4410974 (Clinical cancer research : an official journal of the …, 2012):

Legend:
[1] = test system: p70S6 kinase phosphorylation at Thr389; assay: p70S6K phosphorylation at Thr389 in peripheral blood lymphocytes; format: in vivo, human
Summary of the method: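 Sirolimus-alone study only, oral weekly dosing. Blood drawn before dosing at baseline, week 1 day 2 and day 4, week 2 day 1, week 5 day 1. CD3+ cells enriched after density centrifugation, cryopreserved, then given medium or PMA (0.5 µg/ml) plus ionomycin (0.025 µg/ml), 1 hr, 37 °C. Western blot for phospho-Thr389 and total p70S6K, densitometry, cohort means, paired t-test. Indirect response model with rebound (kin, kout; baseline 100%), FOCE with interaction.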

[2] = Sirolimus whole blood pharmacokinetics; format: in vivo, human; settings: for AUC(0-inf) / Cmax / half-life / AUC / Tmax: human, whole blood, oral; for AUC: AUC [SD]; for Tmax: Tmax [SD]
Summary of the method: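 Advanced-cancer patients received oral sirolimus once weekly as 1 mg tablets. Week 1 was sirolimus alone. From week 2, ketoconazole was added: 200 mg bid on day 1, then 200 mg daily for 3 days. Whole blood was sampled predose and at 0.25, 0.5, 1, 2, 4, 8, 24 and 48 h in weeks 1–2, and predose in week 3. Analysis was noncompartmental. Cohort doses were re-estimated toward the target AUC assuming dose–AUC linearity.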

[3] = indirect response model with rebound
[4] = 30 mg, sirolimus alone study, 4 hours apart (total 60 mg), N=5, mean
[5] = 30 mg, sirolimus alone study, 24 hours apart (total 60 mg), N=3, mean
[6] = 45 mg, sirolimus alone study, 24 hours apart (total 90 mg), N=2, mean

## CO[C@H]1C[C@@H]2CC[C@@H](C)[C@@](O)(O2)C(=O)C(=O)N2CCCC[C@H]2C(=O)O[C@H]([C@H](C)C[C@@H]2CC[C@@H](O)[C@H](OC)C2)CC(=O)[C@H](C)/C=C(\C)[C@@H](O)[C@@H](OC)C(=O)[C@H](C)C[C@H](C)/C=C/C=C/C=C/1C [Sirolimus]
[1]; 10 mg weekly dose, 1 week after the initial dose (data not shown)
  phospho-p70S6K activity: suppressed
[1]; 48 hours after administration, all dose levels, sirolimus alone study, p = 0.006
  phospho-p70S6K in peripheral T cells: inhibition
[1]; [3]
  kout (first-order rate constant for loss of phospho-p70S6K), typical value: 0.05
  krebound, typical value: 11.3 mL/ng
[1]; indirect response model with rebound, baseline phosphorylation 100%
  kin (zero-order rate constant for gain of phospho-p70S6K), typical value: 5.5
[1]; sirolimus alone study
  Rebound effect on phospho-p70S6K (levels exceeded baseline at later time points), subjects: six out of twelve
[2]; 1 mg, sirolimus 1 mg, with ketoconazole, n=6
  AUC(0-inf): 0.935 µg·h/mL
[2]; 1 mg, sirolimus 1 mg, without ketoconazole, n=6
  AUC(0-inf): 0.186 µg·h/mL
[2]; 1 mg, Cmax, sirolimus 1 mg, with ketoconazole, n=6
  Cmax: 0.0254 µg/mL
[2]; 1 mg, Cmax, sirolimus 1 mg, without ketoconazole, n=6
  Cmax: 0.0054 µg/mL
[2]; 1 mg, T1/2, sirolimus 1 mg, without ketoconazole, n=6
  half-life: 82 h
[2]; 2 mg, sirolimus 2 mg, with ketoconazole, n=6
  AUC(0-inf): 1.35 µg·h/mL
[2]; 2 mg, sirolimus 2 mg, without ketoconazole, n=6
  AUC(0-inf): 0.271 µg·h/mL
[2]; 3 mg, sirolimus 3 mg, with ketoconazole, n=6
  AUC(0-inf): 2.45 µg·h/mL
[2]; 3 mg, sirolimus 3 mg, without ketoconazole, n=6
  AUC(0-inf): 0.4 µg·h/mL
[2]; 3 mg, Cmax, sirolimus 3 mg, with ketoconazole, n=6
  Cmax: 0.0492 µg/mL
[2]; 3 mg, T1/2, sirolimus 3 mg, with ketoconazole, n=6
  half-life: 84 h
[2]; 3 mg, T1/2, sirolimus 3 mg, without ketoconazole, n=6
  half-life: 35 h
[2]; 4 mg, sirolimus 4 mg, with ketoconazole, n=6
  AUC(0-inf): 2.9 µg·h/mL
[2]; 4 mg, sirolimus 4 mg, without ketoconazole, n=6
  AUC(0-inf): 0.456 µg·h/mL
[2]; 4 mg, Cmax, sirolimus 4 mg, with ketoconazole, n=6
  Cmax: 0.0668 µg/mL
[2]; 4 mg, Cmax, sirolimus 4 mg, without ketoconazole, n=6
  Cmax: 0.0213 µg/mL
[2]; 4 mg, T1/2, sirolimus 4 mg, without ketoconazole, n=6
  half-life: 36 h
[2]; 5 mg, sirolimus 5 mg, with ketoconazole, n=6
  AUC(0-inf): 3.14 µg·h/mL
[2]; 5 mg, sirolimus 5 mg, without ketoconazole, n=6
  AUC(0-inf): 0.676 µg·h/mL
[2]; 5 mg, Cmax, sirolimus 5 mg, with ketoconazole, n=6
  Cmax: 0.0712 µg/mL
[2]; 5 mg, Cmax, sirolimus 5 mg, without ketoconazole, n=6
  Cmax: 0.0258 µg/mL
[2]; 5 mg, T1/2, sirolimus 5 mg, with ketoconazole, n=6
  half-life: 57 h
[2]; 5 mg, T1/2, sirolimus 5 mg, without ketoconazole, n=6
  half-life: 35 h
[2]; 6 mg, sirolimus 6 mg, with ketoconazole, n=3
  AUC(0-inf): 2.62 µg·h/mL
[2]; 6 mg, sirolimus 6 mg, without ketoconazole, n=3
  AUC(0-inf): 0.51 µg·h/mL
[2]; 6 mg, Cmax, sirolimus 6 mg, with ketoconazole, n=3
  Cmax: 0.0746 µg/mL
[2]; 6 mg, Cmax, sirolimus 6 mg, without ketoconazole, n=3
  Cmax: 0.015 µg/mL
[2]; 6 mg, T1/2, sirolimus 6 mg, without ketoconazole, n=3
  half-life: 78 h
[2]; 8 mg, sirolimus 8 mg, with ketoconazole, n=1
  AUC(0-inf): 1.62 µg·h/mL
[2]; 8 mg, sirolimus 8 mg, without ketoconazole, n=1
  AUC(0-inf): 0.42 µg·h/mL
[2]; 8 mg, Cmax, sirolimus 8 mg, with ketoconazole, n=1
  Cmax: 0.0852 µg/mL
[2]; 8 mg, Cmax, sirolimus 8 mg, without ketoconazole, n=1
  Cmax: 0.0252 µg/mL
[2]; 8 mg, T1/2, sirolimus 8 mg, with ketoconazole, n=1
  half-life: 34 h
[2]; 8 mg, T1/2, sirolimus 8 mg, without ketoconazole, n=1
  half-life: 18 h
[2]; 16 mg, sirolimus 16 mg, with ketoconazole, n=2
  AUC(0-inf): 5.01 µg·h/mL
[2]; 16 mg, Cmax, sirolimus 16 mg, with ketoconazole, n=2
  Cmax: 0.123 µg/mL
[2]; 16 mg, T1/2, sirolimus 16 mg, with ketoconazole, n=2
  half-life: 32 h
[2]; [4]
  AUC: 2.05 µg·h/mL
  Tmax: 2.2 h
[2]; [5]
  AUC: 3.68 µg·h/mL
  Tmax: 2.3 h
[2]; 30 mg, Cmax [SD], sirolimus alone study, 4 hours apart (total 60 mg), N=5, mean
  Cmax: 0.0329 µg/mL
[2]; 30 mg, Cmax [SD], sirolimus alone study, 24 hours apart (total 60 mg), N=3, mean
  Cmax: 0.0839 µg/mL
[2]; [6]
  AUC: 3.36 µg·h/mL
  Tmax: 2.1 h
[2]; 45 mg, Cmax [SD], sirolimus alone study, 24 hours apart (total 90 mg), N=2, mean
  Cmax: 0.0428 µg/mL
[2]; sirolimus 1 mg, with ketoconazole, n=6
  CL/F: 1.2 L/h
[2]; sirolimus 1 mg, without ketoconazole, n=6
  CL/F: 10.3 L/h
[2]; sirolimus 2 mg, with ketoconazole, n=6
  CL/F: 1.8 L/h
[2]; sirolimus 2 mg, without ketoconazole, n=6
  CL/F: 9.5 L/h
[2]; sirolimus 3 mg, with ketoconazole, n=6
  CL/F: 1.6 L/h
[2]; sirolimus 3 mg, without ketoconazole, n=6
  CL/F: 8.0 L/h
[2]; sirolimus 4 mg, with ketoconazole, n=6
  CL/F: 2.1 L/h
[2]; sirolimus 4 mg, without ketoconazole, n=6
  CL/F: 10.0 L/h
[2]; sirolimus 5 mg, with ketoconazole, n=6
  CL/F: 2.8 L/h
[2]; sirolimus 5 mg, without ketoconazole, n=6
  CL/F: 9.0 L/h
[2]; sirolimus 6 mg, with ketoconazole, n=3
  CL/F: 2.6 L/h
[2]; sirolimus 6 mg, without ketoconazole, n=3
  CL/F: 15.6 L/h
[2]; sirolimus 8 mg, with ketoconazole, n=1
  CL/F: 4.9 L/h
[2]; sirolimus 8 mg, without ketoconazole, n=1
  CL/F: 19.1 L/h
[2]; sirolimus 15 mg, with grapefruit juice, n=5
  CL/F: 5.9 L/h
[2]; sirolimus 15 mg, without grapefruit juice, n=5
  CL/F: 20.5 L/h
[2]; sirolimus 16 mg, with ketoconazole, n=2
  CL/F: 3.2 L/h
[2]; sirolimus 16 mg, without ketoconazole, n=2
  CL/F: 11.2 L/h
[2]; sirolimus 20 mg, with grapefruit juice, n=5
  CL/F: 11.5 L/h
[2]; sirolimus 20 mg, without grapefruit juice, n=5
  CL/F: 36.9 L/h
[2]; sirolimus 25 mg, with grapefruit juice, n=4
  CL/F: 9.2 L/h
[2]; sirolimus 25 mg, without grapefruit juice, n=4
  CL/F: 32.6 L/h
[2]; sirolimus 30 mg, with grapefruit juice, n=5
  CL/F: 12.6 L/h
[2]; sirolimus 30 mg, without grapefruit juice, n=5
  CL/F: 18.7 L/h
[2]; sirolimus 35 mg, with grapefruit juice, n=8
  CL/F: 12.8 L/h
[2]; sirolimus 35 mg, without grapefruit juice, n=8
  CL/F: 29.4 L/h
[2]; sirolimus alone study, 30 mg, 4 hours apart (total 60 mg), N=5, mean
  CL/F [SD]: 19.786 [15.2] l/h
[2]; sirolimus alone study, 30 mg, 24 hours apart (total 60 mg), N=3, mean
  CL/F [SD]: 17.087 [2.90] l/h
[2]; sirolimus alone study, 45 mg, 24 hours apart (total 90 mg), N=2, mean
  CL/F [SD]: 26.842 [1.1] l/h
[2]; sirolimus alone study, dose cohort 10 mg, N=6, mean
  CL/F [SD]: 16.922 [6.08] l/h
[2]; sirolimus alone study, dose cohort 20 mg, N=7, mean
  CL/F [SD]: 18.736 [11.0] l/h
[2]; sirolimus alone study, dose cohort 30 mg, N=6, mean
  CL/F [SD]: 16.148 [10.4] l/h
[2]; sirolimus alone study, dose cohort 60 mg, N=8, mean
  CL/F [SD]: 19.588 [13.6] l/h
[2]; sirolimus plus grapefruit juice study
  Sirolimus dose at which target AUC of 3810 ng-hr/ml was achieved/observed: 25 mg
[2]; sirolimus plus ketoconazole study
  Sirolimus dose at which target AUC of 3810 ng-hr/ml was achieved: 16 mg
